Results reported in ChEMBL document CHEMBL3259649, “Design and synthesis of novel 2-(4-(2-(dimethylamino)ethyl)-4H-1,2,4-triazol-3-yl)pyridines as potential antitumor agents” (Eur J Med Chem, 2014).

Columns and labels:
[1] = Cytotoxicity against human MKN45 cells after 72 hrs by MTT assay; format: functional, cell-based; details: MKN-45, 72 h
Summary of the method: (§1)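 MTT assay: about 4 × 10³ cells per well in MEM with 10% FBS, grown 24 h at 37 °C under 5% CO₂, then exposed to compound for 72 h. MTT added to a final 5 µg/mL for 4 h at 37 °C. Three runs per cell line; IC50 is the mean of at least three determinations.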

[2] = Cytotoxicity against human H460 cells after 72 hrs by MTT assay; format: functional, cell-based; details: NCI-H460, 72 h; summary of the method: as §1
HT-29 = assay: Cytotoxicity against human HT-29 cells after 72 hrs by MTT assay; format: functional, cell-based; details: HT-29, 72 h; summary of the method: as §1
A549 = assay: Cytotoxicity against human A549 cells after 72 hrs by MTT assay; format: functional, cell-based; details: A549, 72 h
Summary of the method: as §1, with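 “°C. Formazan dissolved in DMSO and absorbance read at 492 nm against 630 nm reference.” for “°C.”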

[3] = Cytotoxicity against human U87MG cells after 72 hrs by MTT assay; format: functional, cell-based, U-87MG ATCC; details: U-87 MG
Summary of the method: as §1, with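 “°C. Formazan dissolved in DMSO and absorbance read at 492 nm against 630 nm reference.” for “°C.”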

WI-38 = assay: Cytotoxicity against human WI38 cells after 72 hrs by MTT assay; format: cell-based; details: WI-38, 72 h
Summary of the method: as §1, with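 “°C. Formazan dissolved in DMSO and absorbance read at 492 nm against 630 nm reference.” for “°C.”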

[4] = molecular target: RAF proto-oncogene serine/threonine-protein kinase (Homo sapiens) (UniProt P04049); assay: Inhibition of Raf1 (unknown origin) at 10 uM after 1 hr by HTRF method
Sequence of RAF proto-oncogene serine/threonine-protein kinase (Homo sapiens) (P04049 whole entry): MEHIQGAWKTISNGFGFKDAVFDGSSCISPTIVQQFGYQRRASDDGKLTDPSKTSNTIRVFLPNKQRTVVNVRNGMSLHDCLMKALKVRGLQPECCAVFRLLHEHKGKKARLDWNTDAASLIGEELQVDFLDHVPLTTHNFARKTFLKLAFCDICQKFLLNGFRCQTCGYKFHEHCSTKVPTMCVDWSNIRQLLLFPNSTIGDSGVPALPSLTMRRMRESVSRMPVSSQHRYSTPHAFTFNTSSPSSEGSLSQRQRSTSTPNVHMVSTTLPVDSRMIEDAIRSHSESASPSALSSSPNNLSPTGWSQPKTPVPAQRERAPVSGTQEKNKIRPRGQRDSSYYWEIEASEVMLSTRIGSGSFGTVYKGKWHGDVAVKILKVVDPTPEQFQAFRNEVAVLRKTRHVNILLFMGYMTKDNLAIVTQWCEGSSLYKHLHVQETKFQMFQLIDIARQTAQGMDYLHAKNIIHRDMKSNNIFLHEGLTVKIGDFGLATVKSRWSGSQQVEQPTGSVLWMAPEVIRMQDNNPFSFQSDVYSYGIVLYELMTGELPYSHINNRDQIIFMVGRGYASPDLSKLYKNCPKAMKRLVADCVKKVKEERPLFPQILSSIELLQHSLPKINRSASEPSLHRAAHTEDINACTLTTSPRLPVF

[5] = molecular target: Platelet-derived growth factor receptor alpha (Homo sapiens) (UniProt P16234); assay: Inhibition of PDGFRalpha (unknown origin) at 10 uM after 20 mins by HTRF method
Sequence of Platelet-derived growth factor receptor alpha (Homo sapiens) (P16234 whole entry): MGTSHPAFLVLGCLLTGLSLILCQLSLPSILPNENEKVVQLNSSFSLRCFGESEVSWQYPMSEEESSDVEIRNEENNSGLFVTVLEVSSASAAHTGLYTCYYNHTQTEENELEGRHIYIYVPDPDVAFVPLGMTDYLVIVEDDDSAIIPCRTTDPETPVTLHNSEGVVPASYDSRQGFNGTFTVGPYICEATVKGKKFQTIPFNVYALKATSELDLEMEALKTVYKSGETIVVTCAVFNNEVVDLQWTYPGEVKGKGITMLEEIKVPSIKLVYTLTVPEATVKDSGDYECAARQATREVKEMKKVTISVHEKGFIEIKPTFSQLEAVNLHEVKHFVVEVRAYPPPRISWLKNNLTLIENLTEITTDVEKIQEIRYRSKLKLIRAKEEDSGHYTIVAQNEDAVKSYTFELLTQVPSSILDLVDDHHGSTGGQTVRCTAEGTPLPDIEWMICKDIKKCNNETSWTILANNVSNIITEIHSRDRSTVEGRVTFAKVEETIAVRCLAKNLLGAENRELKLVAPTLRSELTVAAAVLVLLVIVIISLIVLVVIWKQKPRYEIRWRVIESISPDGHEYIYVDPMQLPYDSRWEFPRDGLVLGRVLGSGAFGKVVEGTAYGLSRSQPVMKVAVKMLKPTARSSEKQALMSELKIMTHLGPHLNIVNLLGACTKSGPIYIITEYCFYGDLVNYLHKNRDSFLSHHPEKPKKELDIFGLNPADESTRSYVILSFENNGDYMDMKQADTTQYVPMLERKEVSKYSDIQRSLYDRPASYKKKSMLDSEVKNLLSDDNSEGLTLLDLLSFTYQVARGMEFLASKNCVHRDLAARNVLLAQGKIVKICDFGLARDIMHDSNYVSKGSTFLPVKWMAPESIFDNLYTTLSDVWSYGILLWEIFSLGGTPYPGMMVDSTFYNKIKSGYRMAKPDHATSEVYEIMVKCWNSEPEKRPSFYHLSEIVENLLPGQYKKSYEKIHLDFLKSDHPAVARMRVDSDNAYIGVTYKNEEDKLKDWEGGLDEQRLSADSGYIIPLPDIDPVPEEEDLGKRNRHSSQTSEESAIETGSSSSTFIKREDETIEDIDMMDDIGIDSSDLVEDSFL

Question: Which IC50 [1] does the source give for `CN(C)CCn1cnnc1-c1cc(Oc2ccc(NC(=O)N/N=C/c3ccc(O)cc3)cc2F)ccn1` here?
Answer: Its IC50 is 820 nM.

Question: And the IC50 [2]?
Answer: The IC50 was 1780 nM.

Question: And the IC50 (HT-29)?
Answer: Its IC50 is 1920 nM.

Question: What about the IC50 (A549) of the same compound?
Answer: Its IC50 is 3560 nM.

Question: And the IC50 [3]?
Answer: The IC50 was 7750 nM.

Question: What does the source list for `CN(C)CCn1cnnc1-c1cc(Oc2ccc(NC(=O)N/N=C/c3cccc(Br)c3)cc2F)ccn1`?
Answer: IC50 [1]: 450 nM; IC50 [2]: 520 nM; IC50 (HT-29): 380 nM; IC50 (A549): 970 nM; IC50 [3]: 830 nM; IC50 (WI-38): 4230 nM; inhibition [4]: 66.1%; inhibition [5]: 13.2%

Question: Which IC50 [1] does the source give for `CN(C)CCn1cnnc1-c1cc(Oc2ccc(NC(=O)N/N=C/c3ccc(O)c(O)c3)cc2F)ccn1` here?
Answer: The IC50 was 3240 nM.

Question: And the IC50 [2]?
Answer: Its IC50 is 1930 nM.

Question: And the IC50 (HT-29)?
Answer: Its IC50 is 1890 nM.

Question: What about the IC50 (A549) of the same compound?
Answer: The IC50 was > 100000 nM.

Question: What about the IC50 [3] of the same compound?
Answer: Its IC50 is > 100000 nM.

Question: Which results are given for `COc1cc(/C=N/NC(=O)Nc2ccc(Oc3ccnc(-c4nncn4CCN(C)C)c3)c(F)c2)ccc1O`?
Answer: IC50 [1]: 3780 nM; IC50 [2]: 57 nM; IC50 (HT-29): 120 nM; IC50 (A549): > 100000 nM; IC50 [3]: > 100000 nM; IC50 (WI-38): 5320 nM; inhibition [4]: 52.3%; inhibition [5]: 3.7%

Question: Which IC50 [1] does the source give for `CN(C)CCn1cnnc1-c1cc(Oc2ccc(NC(=O)N/N=C/c3c(O)ccc4ccccc34)cc2F)ccn1` here?
Answer: Its IC50 is 2020 nM.

Question: What about the IC50 [2] of the same compound?
Answer: Its IC50 is 890 nM.

Question: What about the IC50 (HT-29) of the same compound?
Answer: Its IC50 is 670 nM.

Question: What about the IC50 (A549) of the same compound?
Answer: The IC50 was 880 nM.

Question: What about the IC50 [3] of the same compound?
Answer: Its IC50 is 620 nM.

Question: And the IC50 (WI-38)?
Answer: Its IC50 is 3250 nM.

Question: For `COc1cc(/C=N/NC(=O)Nc2ccc(Oc3ccnc(-c4nncn4CCN(C)C)c3)c(F)c2)cc(OC)c1OC`, which IC50 [1] is on record?
Answer: Its IC50 is 2900 nM.

Question: What about the IC50 [2] of the same compound?
Answer: The IC50 was 2770 nM.

Question: And the IC50 (HT-29)?
Answer: Its IC50 is 3620 nM.

Question: What about the IC50 (A549) of the same compound?
Answer: The IC50 was > 100000 nM.

Question: What about the IC50 [3] of the same compound?
Answer: Its IC50 is 22500 nM.

Question: What does the source list for `CN(C)CCn1cnnc1-c1cc(Oc2ccc(NC(=O)N/N=C/c3ccccc3[N+](=O)[O-])cc2F)ccn1`?
Answer: IC50 [1]: 1020 nM; IC50 [2]: 1270 nM; IC50 (HT-29): 950 nM; IC50 (A549): 1200 nM; IC50 [3]: 7150 nM; IC50 (WI-38): 6860 nM

Question: Which inhibition [5] does the source give for `COc1cc2c(Oc3ccc(NC(=O)C4(C(=O)Nc5ccc(F)cc5)CC4)cc3F)ccnc2cc1OCCCN1CCOCC1` here?
Answer: Its inhibition is 98.7%.

Question: For `Cn1ncnc1-c1cc(Oc2ccc(NC(=O)N/N=C/c3ccccc3)cc2F)ccn1`, which IC50 [1] is on record?
Answer: Its IC50 is > 100000 nM.

Question: What about the IC50 [2] of the same compound?
Answer: Its IC50 is 52200 nM.

Question: What about the IC50 (HT-29) of the same compound?
Answer: Its IC50 is 30200 nM.

Question: And the IC50 (A549)?
Answer: Its IC50 is > 100000 nM.

Question: What about the IC50 [3] of the same compound?
Answer: Its IC50 is > 100000 nM.

Question: With `CN(C)CCn1cnnc1-c1cc(Oc2ccc(NC(=O)N/N=C/c3ccc(Cl)cc3)cc2F)ccn1` as the compound, how does the IC50 [1] read?
Answer: The IC50 was 570 nM.

Question: What about the IC50 [2] of the same compound?
Answer: The IC50 was 320 nM.

Question: What about the IC50 (HT-29) of the same compound?
Answer: Its IC50 is 530 nM.

Question: What about the IC50 (A549) of the same compound?
Answer: The IC50 was 780 nM.

Question: What about the IC50 [3] of the same compound?
Answer: The IC50 was 1370 nM.

Question: And the IC50 (WI-38)?
Answer: The IC50 was 1870 nM.

Question: For `CN(C)CCn1cnnc1-c1cc(Oc2ccc(NC(=O)N/N=C/c3ccccc3)cc2F)ccn1`, which IC50 [1] is on record?
Answer: Its IC50 is 2730 nM.

Question: And the IC50 [2]?
Answer: The IC50 was 1780 nM.

Question: And the IC50 (HT-29)?
Answer: Its IC50 is 1120 nM.

Question: And the IC50 (A549)?
Answer: The IC50 was 1860 nM.

Question: And the IC50 [3]?
Answer: The IC50 was 2250 nM.

Question: Which results are given for `CNC(=O)c1cc(Oc2ccc(NC(=O)Nc3ccc(Cl)c(C(F)(F)F)c3)cc2)ccn1` [SORAFENIB]?
Answer: IC50 (A549): 1920 nM; IC50 [3]: 15600 nM; IC50 (WI-38): 7540 nM

Question: With `CN(C)CCn1cnnc1-c1cc(Oc2ccc(NC(=O)N/N=C/c3ccc(O)cc3O)cc2F)ccn1` as the compound, how does the IC50 [1] read?
Answer: The IC50 was 2860 nM.

Question: What about the IC50 [2] of the same compound?
Answer: Its IC50 is 11300 nM.

Question: What about the IC50 (HT-29) of the same compound?
Answer: Its IC50 is 52600 nM.

Question: And the IC50 (A549)?
Answer: Its IC50 is 12700 nM.

Question: What about the IC50 [3] of the same compound?
Answer: Its IC50 is 15400 nM.

Question: Which IC50 [1] does the source give for `Cc1cc(/C=N/NC(=O)Nc2ccc(Oc3ccnc(-c4nncn4CCN(C)C)c3)c(F)c2)cc(C)c1O` here?
Answer: Its IC50 is 1510 nM.

Question: And the IC50 [2]?
Answer: The IC50 was 2010 nM.

Question: What about the IC50 (HT-29) of the same compound?
Answer: The IC50 was 1220 nM.

Question: And the IC50 (A549)?
Answer: The IC50 was 1640 nM.

Question: And the IC50 [3]?
Answer: Its IC50 is 7710 nM.

Question: What about the IC50 (WI-38) of the same compound?
Answer: The IC50 was 3610 nM.

Question: With `CN(C)CCn1cnnc1-c1cc(Oc2ccc(NC(=O)N/N=C/c3ccc(Cl)cc3Cl)cc2F)ccn1` as the compound, how does the IC50 [1] read?
Answer: The IC50 was 750 nM.

Question: And the IC50 [2]?
Answer: Its IC50 is 130 nM.

Question: What about the IC50 (HT-29) of the same compound?
Answer: The IC50 was 390 nM.

Question: What about the IC50 (A549) of the same compound?
Answer: Its IC50 is 810 nM.

Question: What about the IC50 [3] of the same compound?
Answer: Its IC50 is 2330 nM.

Question: And the IC50 (WI-38)?
Answer: The IC50 was 4760 nM.

Question: And the inhibition [4]?
Answer: Its inhibition is 73.7%.

Question: What about the inhibition [5] of the same compound?
Answer: The inhibition was 11.2%.

Question: Which IC50 [1] does the source give for `CN(C)CCn1cnnc1-c1cc(Oc2ccc(NC(=O)N/N=C/c3ccc(F)cc3F)cc2F)ccn1` here?
Answer: Its IC50 is 810 nM.

Question: And the IC50 [2]?
Answer: Its IC50 is 1930 nM.

Question: And the IC50 (HT-29)?
Answer: Its IC50 is 960 nM.

Question: And the IC50 (A549)?
Answer: The IC50 was 1870 nM.

Question: And the IC50 [3]?
Answer: Its IC50 is 1900 nM.

Question: And the IC50 (WI-38)?
Answer: Its IC50 is 5030 nM.

Question: And the inhibition [4]?
Answer: Its inhibition is 59.7%.

Question: And the inhibition [5]?
Answer: The inhibition was 16.6%.
